From PubChem
Compounds with a hit are over-represented: about 2.7% of the library has one in this group of screens.
PP1 counter – PP1-alpha phosphatase inhibitors, primary screen, counter-screen for PP5 inhibitor project, biochemical, fluorescence, OMFP substrate, single point. purified PP1alpha. inhibition, % at 6.7 µM. 320,000 tested, 0.9% active;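 active = inhibition above the mean inhibition of all tested compounds plus 3 SD, computed separately for each screening campaign, cut at about 15% in these data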
HNF4A DNA FP – change in binding of human HNF4A to DNA, primary screen, biochemical, fluorescence polarization, FITC-DNA; 1 h; 360,000 tested, 0.3% active; Hepatocyte nuclear factor 4-alpha (Homo sapiens), P41235; activity change, % at 10 µM; in the data active = activity change above about 30%, passing the limit was not always enough
NadD block – inhibitors of S. aureus NadD, primary screen, biochemical, colorimetric, uHTS | Nicotinate-nucleotide adenylyltransferase NadD (Staphylococcus aureus N315) | purified NadD enzyme, colorimetric absorbance read-out | inhibition, % at 20 µM | 360,000 tested, 0.78% active; in the data active = inhibition above about 26%
TPT1 inh – Candida albicans TPT1 enzyme inhibitors, primary screen, biochemical, fluorescence polarization. tRNA 2'-phosphotransferase TPT1 (Candida albicans SC5314). recombinant caTPT1, FP RNA substrate dephosphorylation. inhibition, % at 5 µM. 300,000 tested, 0.81% active;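 active = inhibition above the mean of all tested compounds plus 3 SD, set per screening campaign, cut at about 24% in these data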;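 note: plate controls were DMSO alone for no effect and ferristatin control at 100 nM for full effect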
Rpn11 block – Rpn11 (PSMD14) deubiquitinase inhibitors, primary screen, biochemical, fluorescence polarization, uHTS. inhibition, % at 20 µM. 26S proteasome non-ATPase regulatory subunit 14 (Homo sapiens), O00487. 360,000 tested, 0.59% active. AID 588493, 2011. human 26S proteasome, Ub4-pepOG fluorescence polarization; 20S core pre-blocked with epoxomicin;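 active = inhibition at 20 µM, scaled to each plate's controls, above about 33%, limit read from the data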
CSN deneddyl inh – inhibitors of CSN-mediated cullin deneddylation, primary screen, biochemical, fluorescence polarization, uHTS | COP9 signalosome complex subunit 5 (Homo sapiens), Q92905 | Purified CSN, SCF-Nedd8-OG deneddylation | inhibition, % at 12.5 µM | 360,000 tested, 0.38% active | AID 651999, 2013;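 active = pattern-corrected inhibition above about 35%, with an unprinted fluorescence ratio check between 0.5 and 1.5, limit read from the data, passing the limit was not always enough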;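 note: 0% = enzyme with substrate and 100% = substrate without enzyme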
Target sequence (Q92905 whole entry, looked up, one chain of several): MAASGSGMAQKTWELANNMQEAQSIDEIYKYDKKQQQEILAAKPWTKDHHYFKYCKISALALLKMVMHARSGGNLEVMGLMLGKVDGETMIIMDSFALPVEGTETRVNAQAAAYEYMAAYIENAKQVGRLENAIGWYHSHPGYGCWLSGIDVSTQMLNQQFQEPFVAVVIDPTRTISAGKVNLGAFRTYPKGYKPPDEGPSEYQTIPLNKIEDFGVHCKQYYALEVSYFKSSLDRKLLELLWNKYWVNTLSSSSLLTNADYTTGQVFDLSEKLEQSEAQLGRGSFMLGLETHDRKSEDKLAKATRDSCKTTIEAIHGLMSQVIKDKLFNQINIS
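Material: human Csn5 produced in HEK293T cells; Input: enzyme 0.24 nM; Reagent: SCFSkp2-Nedd8OG substrate at 10 nM final; Dosing: 12.5 µM compound; Incubation: 90 min reaction at room temperature; Detection: fluorescence polarization of the substrate; Evaluation: % inhibition of substrate cleavage by Csn5; Control set: substrate-only high control, full reaction low control.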
NadD conf – inhibitors of S. aureus NadD, confirmation, biochemical, colorimetric, single concentration; shares compounds with NadD block; purified S. aureus NadD, colorimetric enzyme assay; inhibition, % at 20 µM; 2,000 tested, 13% active; AID 624309, 2012; in the data active = inhibition mostly above about 42%, no sharp cut-off; inactive = mostly below about 42%
Starred values were filed as active, the others as inactive; nt = not tested or not shown.

SMILES	PP1 counter	HNF4A DNA FP	NadD block	TPT1 inh	Rpn11 block	CSN deneddyl inh	NadD conf
CCOC(=O)c1cc2c(=O)n3ccccc3nc2n(Cc2ccco2)c1=NC(=O)c1ccc(OC)cc1	3.1	2.6	32.2*	16.5	23.7	1.1	7.1
CC(C)c1ccc(/C=N/NC(=O)c2nnn(-c3nonc3N)c2CSC2=NCCS2)cc1	6.7	-1.1	31.8*	-1.1	8.0	8.3	21.5
O=C(O)CC/C(=C/c1cccc(NC(=O)c2ccccc2Cl)c1)c1nc2ccccc2s1	nt	5.6	46.5*	nt	14.3	8.4	40.4
O=C(CCNC(=O)c1ccc(Br)cc1)NCc1ccccn1	0.1	-0.6	-1.2	-1.1	4.2	0.3	nt
O=C(NCc1ccco1)c1cccc2c1C(=O)c1ccc(/C=C/c3ccccc3)cc1S2(=O)=O	nt	-18.5	48.5*	nt	16.1	55.4*	45.9*
Cc1ccc(-c2nc3ccc(Br)cn3c2Cc2cccc(F)c2)cc1	nt	1.4	31.4*	nt	10.8	1.3	6.3
CCOC(=O)c1cc2c(=O)n3cccc(C)c3nc2n(Cc2ccco2)c1=NC(=O)c1ccccc1	6.4	-8.2	32.3*	5.2	-1.6	1.0	11.4
O=C(NC1CC1)c1cccc(NC(=O)C2CCN(S(=O)(=O)c3ccccc3C(F)(F)F)CC2)c1	nt	-1.9	1.9	nt	-1.3	-5.4	nt
COc1ccc2nc(-n3c(C)ccc3C)sc2c1	-5.1	4.3	4.9	-1.2	1.3	3.9	nt
O=C(NCc1ccco1)c1cccc2c1C(=O)c1ccc(N3CCC(Cc4ccccc4)CC3)cc1S2(=O)=O	nt	-24.9	39.0*	nt	-53.0	13.7	5.3
CC(C)(C)c1ccc(OCC(=O)Nc2ccc3c4c(cccc24)C(=O)NC3=O)cc1	nt	-17.1	33.7*	nt	-6.7	-9.4	2.5
Cc1cc(C)c(OCC(=O)Nc2nc(-c3ccccn3)cs2)c(C)c1	11.3	-2.6	10.7	3.8	11.6	5.0	nt
Cc1ccc(S(=O)(=O)N2CC(CO)=CCC2c2ccccc2)cc1 (centres undefined)	nt	3.3	nt	nt	nt	-1.0	nt
CCOC(=O)c1ccc2c(c1)nc(SC/C(O)=C(\C#N)c1nc3ccccc3[nH]1)n2CC	0.3	9.1	33.1*	9.5	19.4	13.7	14.9
N#CCC(=O)Nc1ccc(C(=O)OC(C(=O)Nc2ccc([N+](=O)[O-])cc2Br)c2ccccc2)cc1 (centres undefined)	nt	14.0	45.5*	nt	33.3	6.0	38.8
Cc1cc(-c2nnc(SCC(=O)Nc3nc(-c4ccc(Cl)cc4)cs3)o2)no1	0.5	2.5	26.6*	4.3	14.6	2.2	2.1
C=CCN(C(=O)CNC(=O)c1ccco1)C(C(=O)NC1CCCC1)c1ccc(OC)cc1 (centres undefined)	0.8	3.0	-8.9	-0.8	1.2	1.2	nt
COc1ccc(Cc2c(-c3ccco3)nc3ccc(Cl)cn23)c(C)c1	nt	-17.4	42.2*	nt	-2.3	40.1*	8.2
Cn1c(N)c(C(=O)COC(=O)c2ccc(-c3ccccc3)cc2)c(=O)n(C)c1=O	nt	0.7	-3.6	nt	5.4	-1.8	nt
O=c1cc(-c2ccccc2)[nH]n1-c1ccccc1	nt	1.1	5.1	nt	7.1	-3.4	nt
COc1ccc(C(=O)Nc2sc3c(c2C#N)CCN(C(C)=O)C3)cc1	-2.2	17.0	1.8	14.4	28.2	6.8	nt
CCOC(=O)CNC(=O)N(C)[C@H]1C[C@H]2c3[nH]c4ccccc4c3CCN2C(=O)[C@H]1[C@H](C)O	nt	0.4	-1.0	nt	-1.5	1.0	nt
